Laboratory results: ChEMBL document CHEMBL1126762, “Synthesis and anaerobic activity of novel 1-carba-1-dethiacephalosporins” (J Med Chem, 1993)
Values after ≈ are worked out from the molar mass of the structure shown.

Columns and labels:
[1] = system: Bacteroides thetaiotaomicron; experiment: Antibacterial activity against anaerobic Bacteroides thetaiotaomicron 1438; assay type: functional
Method in brief: (§1)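 MIC by agar dilution following the NCCLS M11-A2 (2nd ed.) procedure for antimicrobial testing of anaerobic bacteria.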

Klebsiella pneumoniae = experiment: Antibacterial activity against aerobic Klebsiella pneumoniae X26; assay type: functional
Method in brief: (§2)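 MIC by agar dilution following the NCCLS M7-A2 (2nd ed.) procedure for bacteria that grow aerobically.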

Bacteroides fragilis [2] = experiment: Antibacterial activity against anaerobic Bacteroides fragilis 111; assay type: functional; method in brief: as §1
Clostridium perfringens = experiment: Antibacterial activity against anaerobic Clostridium perfringens 81; assay type: functional
Method in brief: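 Agar dilution MIC following NCCLS document M11-A2 (Vol. 10, no. 15), the method for antimicrobial testing of anaerobic bacteria; value reported as minimum inhibitory concentration.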

Phocaeicola vulgatus = experiment: Antibacterial activity against anaerobic Bacteroides vulgatus 1211; assay type: functional; method in brief: as §1
[3] = system: Peptostreptococcus anaerobius; experiment: Antibacterial activity against anaerobic Peptostreptococcus anaerobius 1451; assay type: functional; method in brief: as §1
Streptococcus pneumoniae = experiment: Antibacterial activity against aerobic Streptococcus pneumoniae PARK; assay type: functional; method in brief: as §2
[4] = system: Prevotella melaninogenica; experiment: Antibacterial activity against anaerobic Bacteroides melaninogenicus 2736; assay type: functional; method in brief: as §1
Clostridioides difficile = experiment: Antibacterial activity against anaerobic Clostridium difficile 2994 strain; assay type: functional; method in brief: as §1
[5] = Antibacterial activity against anaerobic Fusobacterium symbiosum 1470; assay type: functional, fusobacterium symbosium; method in brief: as §1
Eikenella corrodens = experiment: Antibacterial activity against anaerobic Bacteroides corrodens 1874; assay type: functional; method in brief: as §1
Haemophilus influenzae = experiment: Antibacterial activity against aerobic Haemophilus influenzae RES 76; assay type: functional; method in brief: as §2
[6] = system: Staphylococcus epidermidis; experiment: Antibacterial activity against aerobic Staphylococcus epidermidis 222; assay type: functional; method in brief: as §2
Escherichia coli = experiment: Antibacterial activity against aerobic Escherichia coli EC14; assay type: functional; method in brief: as §2
[7] = system: Prevotella melaninogenica; experiment: Antibacterial activity against anaerobic Bacteroides melaninogenicus 1856/28; assay type: functional; method in brief: as §1
Cutibacterium acnes = experiment: Antibacterial activity against anaerobic Propionibacterium acnes 79; assay type: functional; method in brief: as §1
Staphylococcus aureus = experiment: Antibacterial activity against aerobic Staphylococcus aureus X1.1 strain; assay type: functional; method in brief: as §2
[8] = Antibacterial activity against anaerobic Eubacterium aerofaciens 1235; assay type: functional; conditions: Collinsella aerofaciens; method in brief: as §1
[9] = Antibacterial activity against anaerobic Peptostreptococcus intermedius 1264; assay type: functional; method in brief: as §1
Clostridium septicum = experiment: Antibacterial activity against anaerobic Clostridium septicum 1128; assay type: functional; method in brief: as §1
Bacteroides fragilis [10] = experiment: Antibacterial activity against anaerobic Bacteroides fragilis 1936B; assay type: functional; method in brief: as §1
Klebsiella aerogenes = experiment: Antibacterial activity against aerobic Enterobacter aerogenes C32; assay type: functional; method in brief: as §2
Pseudomonas aeruginosa = experiment: Antibacterial activity against aerobic Pseudomonas aeruginosa X239 strain; assay type: functional; method in brief: as §2
[11] = Antibacterial activity against anaerobic Peptococcus asaccharolyticus 1302; assay type: functional; conditions: Peptoniphilus asaccharolyticus; method in brief: as §1
Anaerococcus prevotii = experiment: Antibacterial activity against anaerobic Peptococcus prevoti 1281; assay type: functional; method in brief: as §1
Bacteroides fragilis [12] = experiment: Antibacterial activity against anaerobic Bacteroides fragilis 1877; assay type: functional; method in brief: as §1
[13] = system: Fusobacterium necrophorum; experiment: Antibacterial activity against anaerobic Fusobacterium necrophorum 6054A; assay type: functional; method in brief: as §1
[14] = Area under plasma time curve determined in male rat; assay type: ADME, organism-based
Method in brief: (§3)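 Male Sprague-Dawley rats given 20 mg/kg i.v. in saline through an indwelling jugular vein cannula, which was also used for serial blood sampling over 6 h. Plasma drug measured by agar well diffusion bioassay with Micrococcus luteus ATCC9241 (detection limit 3.2 μg/mL plasma). AUC by Simpson's rule.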

[15] = Maximum concentration reached following intravenous administration in male rat; assay type: ADME, organism-based; parameters: route intravenous; conditions: in vivo; method in brief: as §3
Bacteroides fragilis [16] = experiment: Antibacterial activity against anaerobic; assay type: functional; method in brief: as §1

| SMILES | MIC [1] | MIC (Klebsiella pneumoniae) | MIC (Bacteroides fragilis [2]) | MIC (Clostridium perfringens) | MIC (Phocaeicola vulgatus) | MIC [3] | MIC (Streptococcus pneumoniae) | MIC [4] | MIC (Clostridioides difficile) | MIC [5] | MIC (Eikenella corrodens) | MIC (Haemophilus influenzae) | MIC [6] | MIC (Escherichia coli) | MIC [7] | MIC (Cutibacterium acnes) | MIC (Staphylococcus aureus) | MIC [8] | MIC [9] | MIC (Clostridium septicum) | also measured |
| --- | --- | --- | --- | --- | --- | --- | --- | --- | --- | --- | --- | --- | --- | --- | --- | --- | --- | --- | --- | --- | --- |
| CO/N=C(\C(=O)N[C@@H]1C(=O)N2C(C(=O)O)=C(Sc3ncc(C#N)s3)CC[C@H]12)c1csc(N)n1 | 4 µg/mL (≈ 7.91 µM) | 0.25 µg/mL (≈ 0.494 µM) | > 128 µg/mL | 0.25 µg/mL (≈ 0.494 µM) | 16 µg/mL (≈ 31.6 µM) | 0.5 µg/mL (≈ 0.989 µM) | 0.008 µg/mL (≈ 0.0158 µM) | 32 µg/mL (≈ 63.3 µM) | 0.06 µg/mL (≈ 0.119 µM) | 2 µg/mL (≈ 3.96 µM) | > 128 µg/mL | 0.125 µg/mL (≈ 0.247 µM) | 1 µg/mL (≈ 1.98 µM) | 0.5 µg/mL (≈ 0.989 µM) | 0.25 µg/mL (≈ 0.494 µM) | 0.03 µg/mL (≈ 0.0593 µM) | 0.25 µg/mL (≈ 0.494 µM) | 16 µg/mL (≈ 31.6 µM) | 0.03 µg/mL (≈ 0.0593 µM) | 1 µg/mL (≈ 1.98 µM) | MIC (Bacteroides fragilis [10]): > 128 µg/mL; MIC (Klebsiella aerogenes): 0.5 µg/mL (≈ 0.989 µM); MIC (Pseudomonas aeruginosa): 128 µg/mL (≈ 253 µM); MIC [11]: 0.25 µg/mL (≈ 0.494 µM); MIC (Anaerococcus prevotii): 0.5 µg/mL (≈ 0.989 µM); MIC (Bacteroides fragilis [12]): 16 µg/mL (≈ 31.6 µM); MIC [13]: 0.25 µg/mL (≈ 0.494 µM) |
| Nc1nc(/C(=N/OCCF)C(=O)N[C@@H]2C(=O)N3C(C(=O)O)=C(Sc4ncc([N+](=O)[O-])s4)CC[C@H]23)cs1 | ≤ 0.5 µg/mL | 0.008 µg/mL (≈ 0.0143 µM) | 4 µg/mL (≈ 7.17 µM) | 1 µg/mL (≈ 1.79 µM) | 1 µg/mL (≈ 1.79 µM) | ≤ 0.5 µg/mL | 0.008 µg/mL (≈ 0.0143 µM) | 1 µg/mL (≈ 1.79 µM) | 4 µg/mL (≈ 7.17 µM) | 1 µg/mL (≈ 1.79 µM) | 8 µg/mL (≈ 14.3 µM) | 0.008 µg/mL (≈ 0.0143 µM) | 1 µg/mL (≈ 1.79 µM) | 0.5 µg/mL (≈ 0.897 µM) | 2 µg/mL (≈ 3.59 µM) | ≤ 0.5 µg/mL | 0.125 µg/mL (≈ 0.224 µM) | 4 µg/mL (≈ 7.17 µM) | ≤ 0.5 µg/mL | 1 µg/mL (≈ 1.79 µM) | AUC [14]: 11100 ng·h/mL; MIC (Bacteroides fragilis [10]): 4 µg/mL (≈ 7.17 µM); MIC (Klebsiella aerogenes): 1 µg/mL (≈ 1.79 µM); MIC (Pseudomonas aeruginosa): > 128 µg/mL; MIC [11]: ≤ 0.5 µg/mL; MIC (Anaerococcus prevotii): ≤ 0.5 µg/mL; MIC (Bacteroides fragilis [12]): 1 µg/mL (≈ 1.79 µM); MIC [13]: ≤ 0.5 µg/mL; Cmax [15]: 54.2 µg/mL |
| CO[C@@]1(NC(=O)C2SC(=C(C(N)=O)C(=O)O)S2)C(=O)N2C(C(=O)O)=C(CSc3nnnn3C)CS[C@@H]21 (stereo not given in full) [CEFOTETAN] | 1 µg/mL (≈ 1.74 µM) | 0.125 µg/mL (≈ 0.217 µM) | 8 µg/mL (≈ 13.9 µM) | 1 µg/mL (≈ 1.74 µM) | 4 µg/mL (≈ 6.95 µM) | 128 µg/mL (≈ 222 µM) | 4 µg/mL (≈ 6.95 µM) | 128 µg/mL (≈ 222 µM) | 16 µg/mL (≈ 27.8 µM) | 128 µg/mL (≈ 222 µM) | 8 µg/mL (≈ 13.9 µM) | 1 µg/mL (≈ 1.74 µM) | 16 µg/mL (≈ 27.8 µM) | 0.125 µg/mL (≈ 0.217 µM) | 128 µg/mL (≈ 222 µM) | 1 µg/mL (≈ 1.74 µM) | 8 µg/mL (≈ 13.9 µM) | 4 µg/mL (≈ 6.95 µM) | 8 µg/mL (≈ 13.9 µM) | 4 µg/mL (≈ 6.95 µM) | MIC (Bacteroides fragilis [10]): 8 µg/mL (≈ 13.9 µM); MIC (Klebsiella aerogenes): 8 µg/mL (≈ 13.9 µM); MIC (Pseudomonas aeruginosa): > 128 µg/mL; MIC [11]: 1 µg/mL (≈ 1.74 µM); MIC (Anaerococcus prevotii): 8 µg/mL (≈ 13.9 µM); MIC (Bacteroides fragilis [12]): 8 µg/mL (≈ 13.9 µM); MIC [13]: > 128 µg/mL |
| CO[C@@]1(NC(=O)Cc2cccs2)C(=O)N2C(C(=O)O)=C(COC(N)=O)CS[C@@H]21 [CEFOXITIN] | 2 µg/mL (≈ 4.68 µM) | 1 µg/mL (≈ 2.34 µM) | 8 µg/mL (≈ 18.7 µM) | 2 µg/mL (≈ 4.68 µM) | 8 µg/mL (≈ 18.7 µM) | 2 µg/mL (≈ 4.68 µM) | 0.5 µg/mL (≈ 1.17 µM) | 8 µg/mL (≈ 18.7 µM) | 32 µg/mL (≈ 74.9 µM) | 8 µg/mL (≈ 18.7 µM) | 4 µg/mL (≈ 9.36 µM) | 2 µg/mL (≈ 4.68 µM) | 4 µg/mL (≈ 9.36 µM) | 2 µg/mL (≈ 4.68 µM) | 4 µg/mL (≈ 9.36 µM) | 2 µg/mL (≈ 4.68 µM) | 4 µg/mL (≈ 9.36 µM) | 8 µg/mL (≈ 18.7 µM) | 2 µg/mL (≈ 4.68 µM) | 4 µg/mL (≈ 9.36 µM) | MIC (Bacteroides fragilis [10]): 8 µg/mL (≈ 18.7 µM); MIC (Klebsiella aerogenes): > 128 µg/mL; MIC (Pseudomonas aeruginosa): > 128 µg/mL; MIC [11]: ≤ 0.5 µg/mL; MIC (Bacteroides fragilis [16]): 4 µg/mL (≈ 9.36 µM); MIC (Anaerococcus prevotii): 1 µg/mL (≈ 2.34 µM); MIC [13]: ≤ 0.5 µg/mL |
